Results: paper PMC7126328 (Bioorganic & Medicinal Chemistry, 2013)
Several values for one entry are separate records, joined by “and”; a condition that tells them apart may be missing. Equal entries are not always repeated.

Tests used:
E. coli/pET36b-gfp [1] = experiment: microbe, parasite or virus in culture; details: Escherichia coli, read-out: Inhibition/induction of the synthesis of the reporter protein GFP, E. coli/pET36b-gfp
E. coli/pET36b-gfp [2] = details: for Toxic and mutagenic effects on indicator cells E. coli/pET36b-gfp (in words): 150 μM; for The value of the fluorescence of GFP synthesized in biosensor cells, Biosensor E. coli/pET36b-gfp: 150 μM compound in culture medium, IPTG 1 mM
E. coli/pRAC-gfp [3] = details: for Toxic and mutagenic effects on indicator cells E. coli/pRAC-gfp (in words): 150 μM; for The value of the fluorescence of GFP synthesized in biosensor cells, Biosensor E. coli/pRAC-gfp: 150 μM compound in culture medium, 1.5 h
[4] = MTT cell viability assay, MT-4; assay type: cell-based; details: human, MT-4 cells
In short: (§1)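 Test compound, dissolved in DMSO, was added and cells were cultured for 72 h (37 °C, 5% CO2), three wells per concentration, with untreated cells as control. Then 1% MTT was added for 4 h, DMSO added and mixed 15 min, and OD read at 570 nm.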

E. coli/pRAC-gfp [5] = experiment: microbe, parasite or virus in culture; details: Escherichia coli, read-out: Inhibition/induction of the synthesis of the reporter protein GFP, E. coli/pRAC-gfp
[6] = MTT cell viability assay, U-937; assay type: cell-based; details: human, U-937 cells (monocytes)
In short: as §1

MDCK cells = details: 48 h, MTT

Row | SMILES | inhibition at 150 µM (E. coli/pET36b-gfp [1]) [%] | Toxic and mutagenic effects on indicator cells E. coli/pET36b-gfp (in words) (E. coli/pET36b-gfp [2]) | The value of the fluorescence of GFP synthesized in biosensor cells, Biosensor E. coli/pET36b-gfp (E. coli/pET36b-gfp [2]) [conventional units] | Toxic and mutagenic effects on indicator cells E. coli/pRAC-gfp (in words) (E. coli/pRAC-gfp [3]) | The value of the fluorescence of GFP synthesized in biosensor cells, Biosensor E. coli/pRAC-gfp (E. coli/pRAC-gfp [3]) [conventional units] | IC50 at 72 h [4] [µM] | inhibition at 150 µM (E. coli/pRAC-gfp [5]) [%] | IC50 at 72 h [6] [µM] | CTD50, cytotoxic concentration; the concentration leading to 50% death of cells (MDCK cells)
1 | CC[N+](CC)(CCCCC[N+](CC)(CC)CC/N=C1\C[C@H]2CC[C@]1(C)C2(C)C)CC/N=C1\C[C@H]2CC[C@]1(C)C2(C)C [Compound 3a, N^1,N^1,N^5,N^5-Tetraethyl-N^1,N^5-bis(2-((E)-((1R,4R)-1,7,7-trimethylbicyclo[2.2.1]heptan-2-ylidene)amino)ethyl)pentane-1,5-diaminium bromide] | < 20 | neither toxic nor mutagenic effects | 546.9 ± 65.6 | neither toxic nor mutagenic effects | 168.9 ± 13.5 | 57.5 ± 3.8 | < 20 | 95.8 ± 5.6 | 
2 | CCN(CC)CC/N=C1\C[C@H]2CC[C@]1(C)C2(C)C [Compound 2, (E)-N^1,N^1-Diethyl-N^2-((1R,4R)-1,7,7-trimethylbicyclo[2.2.1]heptan-2-ylidene)ethane-1,2-diamine] | < 20 | neither toxic nor mutagenic effects | 512.7 ± 32.4 | neither toxic nor mutagenic effects | 171.4 ± 14.5 |  | < 20 |  | 
3 | CC[N+](C)(CC)CC/N=C1\C[C@H]2CC[C@]1(C)C2(C)C [Compound 4a, N,N-Diethyl-N-methyl-2-((E)-((1R,4R)-1,7,7-trimethylbicyclo[2.2.1]heptan-2-ylidene)amino)ethanaminium iodide] | < 20 |  | 535.72 ± 307 |  | 189.21 ± 17.7 | > 100 | < 20 | 58.6 ± 4.6 | 
4 | CC[N+](CC)(CCCCCCCCCC[N+](CC)(CC)CC/N=C1\C[C@H]2CC[C@]1(C)C2(C)C)CC/N=C1\C[C@H]2CC[C@]1(C)C2(C)C [Compound 3e, N^1,N^1,N^10,N^10-Tetraethyl-N^1,N^10-bis(2-((E)-((1R,4R)-1,7,7-trimethylbicyclo[2.2.1]heptan-2-ylidene)amino)ethyl)decane-1,10-diaminium bromide] |  | highly toxic | 110.7 ± 7.2 | highly toxic | 56.9 ± 3.1 | 66.1 ± 4.4 |  | 53.6 ± 2.2 | 
5 | CC[N+](CC)(CC/N=C1\C[C@H]2CC[C@]1(C)C2(C)C)Cc1ccc(C[N+](CC)(CC)CC/N=C2\C[C@H]3CC[C@]2(C)C3(C)C)cc1 [Compound 3g, (R,R,E)-N,N′-(1,4-Phenylenebis(methylene))bis(N,N-diethyl-2-((E)-((1R,4R)-1,7,7-trimethylbicyclo[2.2.1]heptan-2-ylidene)amino)ethanaminium) bromide] | < 20 | neither toxic nor mutagenic effects | 466.46 ± 4.1 | neither toxic nor mutagenic effects | 170.87 ± 8.9 | 40.5 ± 3 | < 20 | 54.9 ± 2.6 | 
6 | CC[N+](CC)(CCCCCCCC[N+](CC)(CC)CC/N=C1\C[C@H]2CC[C@]1(C)C2(C)C)CC/N=C1\C[C@H]2CC[C@]1(C)C2(C)C [Compound 3c] |  | highly toxic | 165.5 ± 8.1 | highly toxic | 81.7 ± 3.6 |  |  |  | 552.5 ± 49.1 µM
7 | CC[N+](CC)(CCCCCCCCCCCC[N+](CC)(CC)CC/N=C1\C[C@H]2CC[C@]1(C)C2(C)C)CC/N=C1\C[C@H]2CC[C@]1(C)C2(C)C [Compound 3f, N^1,N^1,N^12,N^12-Tetraethyl-N^1,N^12-bis(2-((E)-((1R,4R)-1,7,7-trimethylbicyclo[2.2.1]heptan-2-ylidene)amino)ethyl)dodecane-1,12-diaminium bromide] |  | highly toxic | 51.3 ± 4.6 | highly toxic | 49.3 ± 2.1 | 40.4 ± 3.9 |  | 15.9 ± 1.1 | 
8 | CC[N+](CC)(CCCCCCCCC[N+](CC)(CC)CC/N=C1\C[C@H]2CC[C@]1(C)C2(C)C)CC/N=C1\C[C@H]2CC[C@]1(C)C2(C)C [Compound 3d, N^1,N^1,N^9,N^9-Tetraethyl-N^1,N^9-bis(2-((E)-((1R,4R)-1,7,7-trimethylbicyclo[2.2.1]heptan-2-ylidene)amino)ethyl)nonane-1,9-diaminium bromide] |  | highly toxic | 172.3 ± 6.2 | highly toxic | 95.9 ± 4.3 | 66 ± 5.3 |  | 58.6 ± 3.4 | 
9 | CC[N+](CC)(CCCCCCCC[N+](CC)(CC)CC/N=C1\C[C@H]2CC[C@]1(C)C2(C)C)CC/N=C1\C[C@H]2CC[C@]1(C)C2(C)C [Compound 3c, N^1,N^1,N^8,N^8-Tetraethyl-N^1,N^8-bis(2-((E)-((1R,4R)-1,7,7-trimethylbicyclo[2.2.1]heptan-2-ylideneamino)ethyl)octane-1,8-diaminium bromide] |  |  |  |  |  | 69.8 ± 2.7 |  | 67.2 ± 5.9 | 
10 | CC[N+](CC)(CC)CC/N=C1\C[C@H]2CC[C@]1(C)C2(C)C [Compound 4b, N,N,N-Triethyl-2-((E)-((1R,4R)-1,7,7-trimethylbicyclo[2.2.1]heptan-2-ylidene)amino)ethanaminium bromide] | < 20 | neither toxic nor mutagenic effects | 547.9 ± 40.8 | neither toxic nor mutagenic effects | 176.9 ± 16.9 | > 100 | < 20 | > 100 | 
11 | CC[N+](CC)(CCCCCC[N+](CC)(CC)CC/N=C1\C[C@H]2CC[C@]1(C)C2(C)C)CC/N=C1\C[C@H]2CC[C@]1(C)C2(C)C [Compound 3b, N^1,N^1,N^6,N^6-Tetraethyl-N^1,N^6-bis(2-((E)-((1R,4R)-1,7,7-trimethylbicyclo[2.2.1]heptan-2-ylidene)amino)ethyl)hexane-1,6-diaminium bromide] | < 20 | neither toxic nor mutagenic effects | 495.5 ± 15.2 | neither toxic nor mutagenic effects | 186.2 ± 22.9 | 48.3 ± 3.2 | < 20 |  | 1712 µM and 1712.3 ± 169.8 µM
